Test results taken from ChEMBL document CHEMBL1759915, “Synthesis and anticancer effects of some novel pyrazolo[3,4-d]pyrimidine derivatives by generating reactive oxygen species in human breast adenocarcinoma cells” (Eur J Med Chem, 2011).
≈ marks a conversion by molar mass, not a printed value.

What was measured:
MCF7 [1] = assay: Decrease in RNA level in human MCF7 cells assessed per 10 '6 cells after 24 hrs relative to control; format: functional, cell-based
Procedure, shortened: (§1)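 After 24 h exposure of MCF-7 cells to compound at 2, 5, 10 or 20 µg/ml at 37 °C, nucleic acids were precipitated from cell homogenates. DNA was extracted and assayed by the Zhou et al. method, and RNA by a kit-derived procedure. Results given per 10⁶ cells as means ± S.E. of four experiments versus untreated control.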

MCF7 [2] = assay: Effect on RNA level in human MCF7 cells assessed per 10 '6 cells at 2 ug/ml after 24 hrs (reference value: 11.50 +/- 0.70 ug/10^6 cells); format: functional; procedure, shortened: as §1
MCF7 [3] = assay: Effect on CAT level in human MCF7 cells assessed per mg protein at 20 ug/ml after 24 hrs (reference value: 7.90+/- 0.67 U/mg of protein); format: functional
MCF7 [4] = assay: Effect on CAT level in human MCF7 cells assessed per mg protein at 5 ug/ml after 24 hrs (reference value: 7.90+/- 0.67 U/mg of protein); format: functional
MCF7 [5] = assay: Effect on glutathione level in human MCF7 cells assessed per mg protein at 2 ug/ml by Ellman method after 24 hrs (reference value: 39.82 +/- 4.20 nmol/mg of protein); format: functional
MCF7 [6] = assay: Antiproliferative activity against human MCF7 cells after 24 hrs by MTT assay; format: functional, cell-based; settings: for IC50: MCF7, 24 h
Procedure, shortened: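 MCF-7 cells (DMEM, 10% heat-inactivated FCS, penicillin/streptomycin, 37 °C, 5% CO2) plated at 0.65 × 10⁵ cells/well and given 24 h to attach. Exposed to compound or cisplatin at 2, 5, 10 or 20 µg/ml for 24 h at 37 °C. MTT added for 4 h, formazan dissolved in DMSO, absorbance read at 570 nm. Viability taken relative to untreated cells and IC50 derived.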

MCF7 [7] = assay: Effect on glutathione level in human MCF7 cells assessed per mg protein at 5 ug/ml by Ellman method after 24 hrs (reference value: 39.82 +/- 4.20 nmol/mg of protein); format: functional
MCF7 [8] = assay: Effect on hydrogen peroxide level in human MCF7 cells assessed per mg protein at 2 ug/ml by Wolf's method after 24 hrs (reference value: 12.50 +/- 1.54 nmol/mg of protein); format: functional
MCF7 [9] = assay: Effect on DNA level in human MCF7 cells assessed per 10 '6 cells at 10 ug/ml after 24 hrs (reference value: 6.80 +/- 0.70 ug/10^6 cells); format: functional; procedure, shortened: as §1
MCF7 [10] = assay: Effect on DNA level in human MCF7 cells assessed per 10 '6 cells at 20 ug/ml after 24 hrs (reference value: 6.80 +/- 0.70 ug/10^6 cells); format: functional; procedure, shortened: as §1
MCF7 [11] = assay: Effect on SOD level in human MCF7 cells assessed per mg protein at 20 ug/ml after 24 hrs (reference value: 27.61+/- 3.72 U/mg of protein); format: functional
MCF7 [12] = assay: Increase in hydrogen peroxide level in human MCF7 cells; format: functional, cell-based
MCF7 [13] = assay: Effect on hydrogen peroxide level in human MCF7 cells assessed per mg protein at 10 ug/ml by Wolf's method after 24 hrs (reference value: 12.50 +/- 1.54 nmol/mg of protein); format: functional
MCF7 [14] = assay: Decrease in glutathione peroxidase level in human MCF7 cells; format: functional, cell-based
MCF7 [15] = assay: Effect on glutathione peroxidase level in human MCF7 cells assessed per mg protein at 5 ug/ml after 24 hrs (reference value: 11.20 +/- 1.36 U/mg of protein); format: functional
MCF7 [16] = assay: Effect on SOD level in human MCF7 cells assessed per mg protein at 10 ug/ml after 24 hrs (reference value: 27.61+/- 3.72 U/mg of protein); format: functional
MCF7 [17] = assay: Effect on glutathione peroxidase level in human MCF7 cells assessed per mg protein at 20 ug/ml after 24 hrs (reference value: 11.20 +/- 1.36 U/mg of protein); format: functional
MCF7 [18] = assay: Effect on glutathione level in human MCF7 cells assessed per mg protein at 20 ug/ml by Ellman method after 24 hrs (reference value: 39.82 +/- 4.20 nmol/mg of protein); format: functional
MCF7 [19] = assay: Effect on hydrogen peroxide level in human MCF7 cells assessed per mg protein at 5 ug/ml by Wolf's method after 24 hrs (reference value: 12.50 +/- 1.54 nmol/mg of protein); format: functional
MCF7 [20] = assay: Effect on RNA level in human MCF7 cells assessed per 10 '6 cells at 5 ug/ml after 24 hrs (reference value: 11.50 +/- 0.70 ug/10^6 cells); format: functional; procedure, shortened: as §1
MCF7 [21] = assay: Effect on CAT level in human MCF7 cells assessed per mg protein at 10 ug/ml after 24 hrs (reference value: 7.90+/- 0.67 U/mg of protein); format: functional
MCF7 [22] = assay: Effect on hydrogen peroxide level in human MCF7 cells assessed per mg protein at 20 ug/ml by Wolf's method after 24 hrs (reference value: 12.50 +/- 1.54 nmol/mg of protein); format: functional
MCF7 [23] = assay: Effect on glutathione level in human MCF7 cells assessed per mg protein at 10 ug/ml by Ellman method after 24 hrs (reference value: 39.82 +/- 4.20 nmol/mg of protein); format: functional
MCF7 [24] = assay: Effect on DNA level in human MCF7 cells assessed per 10 '6 cells at 2 ug/ml after 24 hrs (reference value: 6.80 +/- 0.70 ug/10^6 cells); format: functional; procedure, shortened: as §1
MCF7 [25] = assay: Increase in SOD level in human MCF7 cells; format: functional, cell-based
MCF7 [26] = assay: Effect on DNA level in human MCF7 cells assessed per 10 '6 cells at 5 ug/ml after 24 hrs (reference value: 6.80 +/- 0.70 ug/10^6 cells); format: functional; procedure, shortened: as §1
MCF7 [27] = assay: Effect on glutathione peroxidase level in human MCF7 cells assessed per mg protein at 2 ug/ml after 24 hrs (reference value: 11.20 +/- 1.36 U/mg of protein); format: functional
MCF7 [28] = assay: Effect on SOD level in human MCF7 cells assessed per mg protein at 5 ug/ml after 24 hrs (reference value: 27.61+/- 3.72 U/mg of protein); format: functional
MCF7 [29] = assay: Effect on CAT level in human MCF7 cells assessed per mg protein at 2 ug/ml after 24 hrs (reference value: 7.90+/- 0.67 U/mg of protein); format: functional
MCF7 [30] = assay: Decrease in glutathione level in human MCF7 cells; format: functional, cell-based
MCF7 [31] = assay: Decrease in CAT level in human MCF7 cells; format: functional, cell-based
MCF7 [32] = assay: Effect on RNA level in human MCF7 cells assessed per 10 '6 cells at 10 ug/ml after 24 hrs (reference value: 11.50 +/- 0.70 ug/10^6 cells); format: functional; procedure, shortened: as §1
MCF7 [33] = assay: Effect on glutathione peroxidase level in human MCF7 cells assessed per mg protein at 10 ug/ml after 24 hrs (reference value: 11.20 +/- 1.36 U/mg of protein); format: functional
MCF7 [34] = assay: Effect on SOD level in human MCF7 cells assessed per mg protein at 2 ug/ml after 24 hrs (reference value: 27.61+/- 3.72 U/mg of protein); format: functional
MCF7 [35] = assay: Decrease in DNA level in human MCF7 cells assessed per 10 '6 cells after 24 hrs relative to control; format: functional, cell-based; procedure, shortened: as §1
MCF7 [36] = assay: Effect on RNA level in human MCF7 cells assessed per 10 '6 cells at 20 ug/ml after 24 hrs (reference value: 11.50 +/- 0.70 ug/10^6 cells); format: functional; procedure, shortened: as §1

| SMILES | Activity (MCF7 [1]) | Activity (MCF7 [2]) [µg/10^6 cells] | Activity (MCF7 [3]) [U/mg protein] | Activity (MCF7 [4]) [U/mg protein] | Activity (MCF7 [5]) [nmol] | Activity (MCF7 [6]) | IC50 (MCF7 [6]) [µg/mL] | Activity (MCF7 [7]) [nmol] | Activity (MCF7 [8]) [nmol] | Activity (MCF7 [9]) [µg/10^6 cells] | Activity (MCF7 [10]) [µg/10^6 cells] | Activity (MCF7 [11]) [U/mg protein] | Activity (MCF7 [12]) | Activity (MCF7 [13]) [nmol] | Activity (MCF7 [14]) | Activity (MCF7 [15]) [U/mg protein] | Activity (MCF7 [16]) [U/mg protein] | Activity (MCF7 [17]) [U/mg protein] | Activity (MCF7 [18]) [nmol] | Activity (MCF7 [19]) [nmol] | also measured |
| --- | --- | --- | --- | --- | --- | --- | --- | --- | --- | --- | --- | --- | --- | --- | --- | --- | --- | --- | --- | --- | --- |
| COCCSc1ncnc2c1cnn2-c1nc(C)nc2sc3c(c12)-c1ccccc1CC3 | Dose-dependent effect | 6.2 | 2.1 | 3.4 | 23.6 | Dose-dependent effect | 4.3 (≈ 9.34 µM) | 20.95 | 30.75 | 2.96 | 2.5 | 310 | Dose-dependent effect | 58.5 | Dose-dependent effect | 5.65 | 310 | 2.9 | 15.6 | 45.77 | Activity (MCF7 [20]): 5.72 µg/10^6 cells; Activity (MCF7 [21]): 3 U/mg protein; Activity (MCF7 [22]): 66.8 nmol; Activity (MCF7 [23]): 18.75 nmol; Activity (MCF7 [24]): 4 µg/10^6 cells; Activity (MCF7 [25]): Dose-dependent effect; Activity (MCF7 [26]): 3.44 µg/10^6 cells; Activity (MCF7 [27]): 6 U/mg protein; Activity (MCF7 [28]): 136 U/mg protein; Activity (MCF7 [29]): 3.9 U/mg protein; Activity (MCF7 [30]): Dose-dependent effect; Activity (MCF7 [31]): Dose-dependent effect; Activity (MCF7 [32]): 5.21 µg/10^6 cells; Activity (MCF7 [33]): 4 U/mg protein; Activity (MCF7 [34]): 105 U/mg protein; Activity (MCF7 [35]): Dose-dependent effect; Activity (MCF7 [36]): 4.8 µg/10^6 cells |
| Cc1nc(-n2ncc3c(=S)[nH]cnc32)c2c3c(sc2n1)CCc1ccccc1-3 | Dose-dependent effect | 9.11 | 4 | 5.36 | 39.9 | Dose-dependent effect | 8 (≈ 19.9 µM) | 33.12 | 24.2 | 4.76 | 4 | 181 | Dose-dependent effect | 30.5 | Dose-dependent effect | 7.9 | 121 | 6.82 | 27 | 21.6 | Activity (MCF7 [20]): 7.9 µg/10^6 cells; Activity (MCF7 [21]): 4.9 U/mg protein; Activity (MCF7 [22]): 46.37 nmol; Activity (MCF7 [23]): 29.11 nmol; Activity (MCF7 [24]): 5.3 µg/10^6 cells; Activity (MCF7 [25]): Dose-dependent effect; Activity (MCF7 [26]): 5 µg/10^6 cells; Activity (MCF7 [27]): 8.3 U/mg protein; Activity (MCF7 [28]): 85.4 U/mg protein; Activity (MCF7 [29]): 6.33 U/mg protein; Activity (MCF7 [30]): Dose-dependent effect; Activity (MCF7 [31]): Dose-dependent effect; Activity (MCF7 [32]): 7 µg/10^6 cells; Activity (MCF7 [33]): 7.7 U/mg protein; Activity (MCF7 [34]): 77.9 U/mg protein; Activity (MCF7 [35]): Dose-dependent effect; Activity (MCF7 [36]): 6.8 µg/10^6 cells |
